{"source": "ChEMBL document CHEMBL1137451", "about": "“Synthesis and evaluation of antifungal properties of a series of the novel 2-amino-5-oxo-4-phenyl-5,6,7,8-tetrahydroquinoline-3-carbonitrile and its analogues” (Bioorg Med Chem, 2007)", "key": {"Benjaminiella poitrasii [1]": {"system": "Benjaminiella poitrasii", "test": "Inhibition of Benjaminiella poitrasii chitin synthase at 4 ug/mL", "in_short": "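Chitin synthase from Benjaminiella poitrasii measured with and without compound at 4 µg/ml, using a non-radioactive chitin synthase assay. Nikkomycin Z used as reference.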"}, "Benjaminiella poitrasii [2]": {"system": "Benjaminiella poitrasii", "test": "Inhibition of yeast hypha transition at 4 ug/mL after 4 hrs"}}, "data": [{"smiles": "C[C@@H]([C@H](N)C(=O)N[C@H](C(=O)O)[C@H]1O[C@@H](n2ccc(=O)[nH]c2=O)[C@H](O)[C@@H]1O)[C@H](O)c1ccc(O)cn1", "note": "[NIKKOMYCIN]", "values": [{"measurement": "inhibition", "setting": "Benjaminiella poitrasii [1]", "result": "> 90", "unit": "%"}, {"measurement": "inhibition at 4 µg/mL", "setting": "Benjaminiella poitrasii [2]", "result": "> 90", "unit": "%"}]}]}
